Laboratory results from ChEMBL document CHEMBL4177693, “Design, synthesis, and biological evaluation of thieno[2,3-d]pyrimidine derivatives as novel dual c-Met and VEGFR-2 kinase inhibitors” (Bioorg Med Chem, 2017).

Assays:
[1] = tested on: BaF3; test: Antiproliferative activity against mouse BAF3 cells harboring […] at 1 uM after 72 hrs by CCK-8 assay relative to control; format: functional; conditions: BaF3, 72 h
Summary of the method: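 Murine BaF3 cells expressing TPR-Met (c-Met-dependent) were plated in RPMI 1640 with 10% FBS. Serial compound dilutions or 0.1% DMSO were added the following day, and cells were incubated a further 72 h before CCK-8 read-out. IC50 was fitted by nonlinear regression; single-point percent inhibition was tested at 1 μM.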

[2] = tested on: HUVEC; test: Antiproliferative activity against human VEGF-stimulated HUVEC cells at 1 uM after 120 hrs by CCK-8 assay relative to control; format: functional
Summary of the method: (§1)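 HUVECs were plated in human endothelial serum-free medium. The next day, serial dilutions of compound or 0.1% DMSO vehicle were added, with 60 ng/mL recombinant human VEGF to drive proliferation for 120 h. Viability was read by CCK-8. IC50 came from nonlinear regression; percent inhibition was also scored at a single 1 μM concentration.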

[3] = tested on: HUVEC; test: Antiproliferative activity against human VEGF-stimulated HUVEC after 120 hrs by CCK-8 assay; format: functional, cell-based; summary of the method: as §1

Cc1c(C(=O)N(C)C)sc2ncnc(Oc3ccc(NC(=O)C4(C(=O)Nc5ccc(F)cc5)CC4)cc3F)c12
inhibition at 1 µM [1]: 60% | inhibition at 1 µM [2]: 24.4%

Cc1c(C(=O)NC2CC2)sc2ncnc(Oc3ccc(NC(=O)C4(C(=O)Nc5ccc(F)cc5)CC4)cc3F)c12
inhibition at 1 µM [1]: 26.6% | inhibition at 1 µM [2]: 13.7%

Cc1c(C(=O)NCCS(C)(=O)=O)sc2ncnc(Oc3ccc(NC(=O)C4(C(=O)Nc5ccc(F)cc5)CC4)cc3F)c12
inhibition at 1 µM [1]: 96% | inhibition at 1 µM [2]: 79.5% | IC50 [3]: 86 nM

CC(=O)N1CCN(C(=O)c2sc3ncnc(Oc4ccc(NC(=O)C5(C(=O)Nc6ccc(F)cc6)CC5)cc4F)c3c2C)CC1
inhibition at 1 µM [1]: 61% | inhibition at 1 µM [2]: 23.8%

Cc1c(C(=O)N2CCCC2)sc2ncnc(Oc3ccc(NC(=O)C4(C(=O)Nc5ccc(F)cc5)CC4)cc3F)c12
inhibition at 1 µM [1]: 31.1% | inhibition at 1 µM [2]: 15.8%

Cc1c(C(=O)NCCN2CCOCC2)sc2ncnc(Oc3ccc(NC(=O)C4(C(=O)Nc5ccc(F)cc5)CC4)cc3F)c12
inhibition at 1 µM [1]: 95.4% | inhibition at 1 µM [2]: 73.6% | IC50 [3]: 89 nM

Cc1c(C(=O)NCC#N)sc2ncnc(Oc3ccc(NC(=O)C4(C(=O)Nc5ccc(F)cc5)CC4)cc3F)c12
inhibition at 1 µM [1]: 92.6% | inhibition at 1 µM [2]: 66.7% | IC50 [3]: 123 nM

COCCNC(=O)c1sc2ncnc(Oc3ccc(NC(=O)C4(C(=O)Nc5ccc(F)cc5)CC4)cc3F)c2c1C
inhibition at 1 µM [1]: 90.9% | inhibition at 1 µM [2]: 68.9% | IC50 [3]: 139 nM

COC(=O)c1sc2ncnc(Oc3ccc(NC(=O)C4(C(=O)Nc5ccc(F)cc5)CC4)cc3F)c2c1C
inhibition at 1 µM [1]: 18.1% | inhibition at 1 µM [2]: 4.56%

Cc1c(C(=O)NCCN2CCCC2)sc2ncnc(Oc3ccc(NC(=O)C4(C(=O)Nc5ccc(F)cc5)CC4)cc3F)c12
inhibition at 1 µM [1]: 88.2% | inhibition at 1 µM [2]: 29.7%

CCOC(=O)c1sc2ncnc(Oc3ccc(NC(=O)C4(C(=O)Nc5ccc(F)cc5)CC4)cc3F)c2c1C
inhibition at 1 µM [1]: 16.4% | inhibition at 1 µM [2]: 12.7%

Cc1c(C(=O)NCCCN2CCOCC2)sc2ncnc(Oc3ccc(NC(=O)C4(C(=O)Nc5ccc(F)cc5)CC4)cc3F)c12
inhibition at 1 µM [1]: 92.8% | inhibition at 1 µM [2]: 61.3% | IC50 [3]: 153 nM

Cc1c(C(=O)NCCC(C)C)sc2ncnc(Oc3ccc(NC(=O)C4(C(=O)Nc5ccc(F)cc5)CC4)cc3F)c12
inhibition at 1 µM [1]: 86.6% | inhibition at 1 µM [2]: 27.5%

Cc1c(C(=O)OCc2ccccc2)sc2ncnc(Oc3ccc(NC(=O)C4(C(=O)Nc5ccc(F)cc5)CC4)cc3F)c12
inhibition at 1 µM [1]: 10.5% | inhibition at 1 µM [2]: 6.17%

COCCCNC(=O)c1sc2ncnc(Oc3ccc(NC(=O)C4(C(=O)Nc5ccc(F)cc5)CC4)cc3F)c2c1C
inhibition at 1 µM [1]: 88.6% | inhibition at 1 µM [2]: 33.3%

Cc1c(C(=O)N2CCCCC2)sc2ncnc(Oc3ccc(NC(=O)C4(C(=O)Nc5ccc(F)cc5)CC4)cc3F)c12
inhibition at 1 µM [1]: 20.3% | inhibition at 1 µM [2]: 10.5%

Cc1c(C(=O)N2CCSCC2)sc2ncnc(Oc3ccc(NC(=O)C4(C(=O)Nc5ccc(F)cc5)CC4)cc3F)c12
inhibition at 1 µM [1]: 23% | inhibition at 1 µM [2]: 15.5%

Cc1c(C(=O)N2CCOCC2)sc2ncnc(Oc3ccc(NC(=O)C4(C(=O)Nc5ccc(F)cc5)CC4)cc3F)c12
inhibition at 1 µM [1]: 61.5% | inhibition at 1 µM [2]: 10.8%

Cc1c(C(=O)O)sc2ncnc(Oc3ccc(NC(=O)C4(C(=O)Nc5ccc(F)cc5)CC4)cc3F)c12
inhibition at 1 µM [1]: 2.13% | inhibition at 1 µM [2]: 8.72%

Cc1c(C(=O)Nc2ccc(F)cc2)sc2ncnc(Oc3ccc(NC(=O)C4(C(=O)Nc5ccc(F)cc5)CC4)cc3F)c12
inhibition at 1 µM [1]: 26.7% | inhibition at 1 µM [2]: 32.9%

COc1cc2nccc(Oc3ccc(NC(=O)C4(C(=O)Nc5ccc(F)cc5)CC4)cc3)c2cc1OC [CABOZANTINIB]
inhibition at 1 µM [1]: 97.7% | inhibition at 1 µM [2]: 72.8%
